From ChEMBL document CHEMBL1128519, “Semisynthetic chemical modification of the antifungal lipopeptide echinocandin B (ECB): structure-activity studies of the lipophilic and geometric parameters of polyarylated acyl analogs of ECB” (J Med Chem, 1995)
≈ marks a conversion by molar mass, not a printed value. Numbered stars: 1 amine (or outer) side, 2 acyl side, 3 side chain; on linkers, the order of the positions; unused ones are H or OH. Bridge positions count the residues as written; N and C are the ends. Square brackets hold non-standard residues; d marks the D form. Peptide text beside a SMILES is read from it. * marks the point of attachment. Orn(4R-OH,5R-OH) = O=C([C@H](C[C@@H](O)[C@@H](O)N[*:3])N[*:1])[*:2]; hTyr(3S-OH,4S-OH) = N[C@H](C(=O)O)[C@H](O)[C@@H](O)c1ccc(O)cc1; Pro(3S-OH,4S-Me) = C[C@H]1CN[C@H](C(=O)O)[C@H]1O; X25 = CCCCCCCCCCCCC(Oc1ccc(-c2ccccc2)cc1)C(=O)*; X18 = O=C(c1ccc(C#Cc2ccc(-c3ccccc3)cc2)cc1)*; X11 = CCC(CC)COc1ccc(-c2ccc(C(=O)*)cc2)cc1; X22 = O=C(c1ccc(-c2ccc(OCC3CCCC3)cc2)cc1)*; X24 = CCCCC(Oc1ccc(-c2ccccc2)cc1)C(=O)*; X21 = CCCCOc1ccc(-c2ccc(C(=O)*)cc2)cc1; X26 = CCCCOc1ccc(Cc2ccc(C(=O)*)cc2)cc1; X28 = CCCCOc1ccc(Oc2ccc(C(=O)*)cc2)cc1; X23 = O=C(CCCCCOc1ccc(-c2ccccc2)cc1)*; X27 = CCCCCCCCCCOc1cc2ccccc2cc1C(=O)*; X19 = CCCCCCCCOCCOc1ccc(C(=O)*)cc1; X30 = CCCCCCOc1cc2ccccc2cc1C(=O)*; Hyp = O=C(O)[C@@H]1C[C@@H](O)CN1; X29 = CCCCCOCCOc1ccc(C(=O)*)cc1

What was measured:
Candida albicans [1] = assay: Antifungal activity against Candida albicans; assay type: functional
In short: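 Broth microdilution, C. albicans A26 (ATCC 62342) grown on Sabouraud dextrose agar at 35 °C; inoculum 1 × 10^5 conidia/mL in antibiotic 3 broth. Compounds dissolved at 1.0 mg/mL in methanol, 2-fold serial dilutions from 80 µg/mL, duplicate. Read after 48 h at 35 °C. MIC = lowest concentration completely inhibiting visible growth.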

[2] = biological target: Beta-1,3-glucan synthase (Candida albicans) (UniProt O13428); assay: In vitro inhibition of glucan synthase obtained from Candida albicans at a concentration of 10 ug/mL.
Sequence of Beta-1,3-glucan synthase (Candida albicans) (O13428 as listed by the source): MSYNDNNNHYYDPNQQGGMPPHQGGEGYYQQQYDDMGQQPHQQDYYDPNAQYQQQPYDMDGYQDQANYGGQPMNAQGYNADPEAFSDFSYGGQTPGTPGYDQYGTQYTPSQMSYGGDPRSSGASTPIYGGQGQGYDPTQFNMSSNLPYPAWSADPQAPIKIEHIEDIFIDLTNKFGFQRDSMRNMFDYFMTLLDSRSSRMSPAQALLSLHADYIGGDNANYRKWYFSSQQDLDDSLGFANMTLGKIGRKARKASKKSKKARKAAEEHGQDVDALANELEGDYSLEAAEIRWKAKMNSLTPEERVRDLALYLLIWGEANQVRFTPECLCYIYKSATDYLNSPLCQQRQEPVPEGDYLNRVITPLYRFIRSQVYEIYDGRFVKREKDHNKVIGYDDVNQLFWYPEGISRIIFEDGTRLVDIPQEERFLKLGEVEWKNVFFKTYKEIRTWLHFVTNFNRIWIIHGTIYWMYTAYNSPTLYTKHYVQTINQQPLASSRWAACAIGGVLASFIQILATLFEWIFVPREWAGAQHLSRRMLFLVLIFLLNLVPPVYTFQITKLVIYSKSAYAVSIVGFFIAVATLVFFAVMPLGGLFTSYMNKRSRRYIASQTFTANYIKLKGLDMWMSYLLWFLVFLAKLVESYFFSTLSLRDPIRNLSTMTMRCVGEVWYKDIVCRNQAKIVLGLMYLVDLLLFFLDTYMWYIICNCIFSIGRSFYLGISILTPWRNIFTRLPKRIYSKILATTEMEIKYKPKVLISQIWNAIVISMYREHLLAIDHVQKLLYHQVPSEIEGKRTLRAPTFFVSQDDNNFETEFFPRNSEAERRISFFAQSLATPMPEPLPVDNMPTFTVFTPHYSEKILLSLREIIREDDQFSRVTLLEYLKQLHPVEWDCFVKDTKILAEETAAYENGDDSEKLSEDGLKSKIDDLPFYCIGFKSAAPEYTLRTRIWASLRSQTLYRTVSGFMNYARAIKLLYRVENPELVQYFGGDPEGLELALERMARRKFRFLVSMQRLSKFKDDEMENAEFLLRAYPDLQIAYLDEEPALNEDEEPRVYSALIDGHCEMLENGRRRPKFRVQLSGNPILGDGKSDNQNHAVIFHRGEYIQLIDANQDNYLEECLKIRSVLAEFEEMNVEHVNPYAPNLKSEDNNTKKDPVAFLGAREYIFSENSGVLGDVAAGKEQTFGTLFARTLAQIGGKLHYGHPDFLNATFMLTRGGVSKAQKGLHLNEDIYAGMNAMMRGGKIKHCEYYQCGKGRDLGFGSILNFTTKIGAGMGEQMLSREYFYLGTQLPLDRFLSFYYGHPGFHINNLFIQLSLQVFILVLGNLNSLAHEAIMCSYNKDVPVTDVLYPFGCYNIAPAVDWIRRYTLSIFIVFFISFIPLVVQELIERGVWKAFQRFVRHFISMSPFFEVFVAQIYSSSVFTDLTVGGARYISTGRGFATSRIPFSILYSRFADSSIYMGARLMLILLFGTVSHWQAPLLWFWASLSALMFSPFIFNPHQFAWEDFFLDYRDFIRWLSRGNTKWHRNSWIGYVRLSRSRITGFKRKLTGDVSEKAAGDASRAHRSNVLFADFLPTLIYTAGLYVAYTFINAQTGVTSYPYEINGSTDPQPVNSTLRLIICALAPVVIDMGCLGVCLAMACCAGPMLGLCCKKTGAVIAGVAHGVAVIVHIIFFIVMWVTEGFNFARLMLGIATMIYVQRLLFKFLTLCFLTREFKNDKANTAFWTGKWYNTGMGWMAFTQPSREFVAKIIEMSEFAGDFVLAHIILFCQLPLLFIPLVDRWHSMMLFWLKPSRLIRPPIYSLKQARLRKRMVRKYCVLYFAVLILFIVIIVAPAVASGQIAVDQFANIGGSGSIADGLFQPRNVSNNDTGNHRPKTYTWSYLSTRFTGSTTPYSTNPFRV
In short: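 Purified, solubilized β-(1,3)-D-glucan synthase prepared from C. albicans. Percent inhibition measured at 10 µg/mL compound, single determination.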

Candida albicans [3] = assay: In vivo antifungal activity administered intraperitoneally against Candida albicans infections in mice.; assay type: functional; conditions: ip
In short: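 Male ICR mice (18-20 g), X-irradiated with 400 r 24 h before iv tail-vein infection with 2 × 10^6 C. albicans A26 cells in saline. Compounds suspended in β-cyclodextrin, given parenterally at 0, 4, 24 and 48 h post-infection. 10 mice per dose, top dose 10 mg/kg with 2-fold dilutions down to 0.039 mg/kg. 7-day survival; ED50 by Reed-Muench.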

| Structure (SMILES) | MIC (Candida albicans [1]) | inhibition [2] | ED50 (Candida albicans [3]) |
| --- | --- | --- | --- |
| CCCCOc1ccc(Cc2ccc(C(=O)N[C@H]3C[C@@H](O)[C@@H](O)NC(=O)[C@@H]4[C@@H](O)[C@@H](C)CN4C(=O)[C@H]([C@@H](C)O)NC(=O)[C@H]([C@H](O)[C@@H](O)c4ccc(O)cc4)NC(=O)[C@@H]4C[C@@H](O)CN4C(=O)[C@H]([C@@H](C)O)NC3=O)cc2)cc1 (X26-[Orn(4R-OH,5R-OH)]T[Hyp][hTyr(3S-OH,4S-OH)]T[Pro(3S-OH,4S-Me)]; lactam 1-C) | > 20 µg/mL | 43.4% |  |
| CCCCCCCCCCCCC(Oc1ccc(-c2ccccc2)cc1)C(=O)N[C@H]1C[C@@H](O)[C@@H](O)NC(=O)[C@@H]2[C@@H](O)[C@@H](C)CN2C(=O)[C@H]([C@@H](C)O)NC(=O)[C@H]([C@H](O)[C@@H](O)c2ccc(O)cc2)NC(=O)[C@@H]2C[C@@H](O)CN2C(=O)[C@H]([C@@H](C)O)NC1=O (stereo partly drawn) (X25-[Orn(4R-OH,5R-OH)]T[Hyp][hTyr(3S-OH,4S-OH)]T[Pro(3S-OH,4S-Me)]; lactam 1-C) | 0.312 µg/mL (≈ 0.265 µM) | 83% |  |
| CCCCOc1ccc(Oc2ccc(C(=O)N[C@H]3C[C@@H](O)[C@@H](O)NC(=O)[C@@H]4[C@@H](O)[C@@H](C)CN4C(=O)[C@H]([C@@H](C)O)NC(=O)[C@H]([C@H](O)[C@@H](O)c4ccc(O)cc4)NC(=O)[C@@H]4C[C@@H](O)CN4C(=O)[C@H]([C@@H](C)O)NC3=O)cc2)cc1 (X28-[Orn(4R-OH,5R-OH)]T[Hyp][hTyr(3S-OH,4S-OH)]T[Pro(3S-OH,4S-Me)]; lactam 1-C) | > 20 µg/mL | 66.7% |  |
| C[C@@H](O)[C@@H]1NC(=O)[C@H]([C@H](O)[C@@H](O)c2ccc(O)cc2)NC(=O)[C@@H]2C[C@@H](O)CN2C(=O)[C@H]([C@@H](C)O)NC(=O)[C@@H](NC(=O)c2ccc(C#Cc3ccc(-c4ccccc4)cc3)cc2)C[C@@H](O)[C@@H](O)NC(=O)[C@@H]2[C@@H](O)[C@@H](C)CN2C1=O (X18-[Orn(4R-OH,5R-OH)]T[Hyp][hTyr(3S-OH,4S-OH)]T[Pro(3S-OH,4S-Me)]; lactam 1-C) | 0.078 µg/mL (≈ 0.0723 µM) | 78.2% | 1.7 mg/kg |
| CCCCOc1ccc(-c2ccc(C(=O)N[C@H]3C[C@@H](O)[C@@H](O)NC(=O)[C@@H]4[C@@H](O)[C@@H](C)CN4C(=O)[C@H]([C@@H](C)O)NC(=O)[C@H]([C@H](O)[C@@H](O)c4ccc(O)cc4)NC(=O)[C@@H]4C[C@@H](O)CN4C(=O)[C@H]([C@@H](C)O)NC3=O)cc2)cc1 (X21-[Orn(4R-OH,5R-OH)]T[Hyp][hTyr(3S-OH,4S-OH)]T[Pro(3S-OH,4S-Me)]; lactam 1-C) | 0.078 µg/mL (≈ 0.0743 µM) | 71.4% | 0.8 mg/kg |
| CCCCCCCCOCCOc1ccc(C(=O)N[C@H]2C[C@@H](O)[C@@H](O)NC(=O)[C@@H]3[C@@H](O)[C@@H](C)CN3C(=O)[C@H]([C@@H](C)O)NC(=O)[C@H]([C@H](O)[C@@H](O)c3ccc(O)cc3)NC(=O)[C@@H]3C[C@@H](O)CN3C(=O)[C@H]([C@@H](C)O)NC2=O)cc1 (X19-[Orn(4R-OH,5R-OH)]T[Hyp][hTyr(3S-OH,4S-OH)]T[Pro(3S-OH,4S-Me)]; lactam 1-C) | 2.5 µg/mL (≈ 2.33 µM) | 54.8% | 4.4 mg/kg |
| CCCCCCCCCCOc1cc2ccccc2cc1C(=O)N[C@H]1C[C@@H](O)[C@@H](O)NC(=O)[C@@H]2[C@@H](O)[C@@H](C)CN2C(=O)[C@H]([C@@H](C)O)NC(=O)[C@H]([C@H](O)[C@@H](O)c2ccc(O)cc2)NC(=O)[C@@H]2C[C@@H](O)CN2C(=O)[C@H]([C@@H](C)O)NC1=O (X27-[Orn(4R-OH,5R-OH)]T[Hyp][hTyr(3S-OH,4S-OH)]T[Pro(3S-OH,4S-Me)]; lactam 1-C) | 20 µg/mL (≈ 18 µM) | 40.6% |  |
| C[C@@H](O)[C@@H]1NC(=O)[C@H]([C@H](O)[C@@H](O)c2ccc(O)cc2)NC(=O)[C@@H]2C[C@@H](O)CN2C(=O)[C@H]([C@@H](C)O)NC(=O)[C@@H](NC(=O)CCCCCOc2ccc(-c3ccccc3)cc2)C[C@@H](O)[C@@H](O)NC(=O)[C@@H]2[C@@H](O)[C@@H](C)CN2C1=O (X23-[Orn(4R-OH,5R-OH)]T[Hyp][hTyr(3S-OH,4S-OH)]T[Pro(3S-OH,4S-Me)]; lactam 1-C) | 1.25 µg/mL (≈ 1.17 µM) | 69.1% |  |
| CCC(CC)COc1ccc(-c2ccc(C(=O)N[C@H]3C[C@@H](O)[C@@H](O)NC(=O)[C@@H]4[C@@H](O)[C@@H](C)CN4C(=O)[C@H]([C@@H](C)O)NC(=O)[C@H]([C@H](O)[C@@H](O)c4ccc(O)cc4)NC(=O)[C@@H]4C[C@@H](O)CN4C(=O)[C@H]([C@@H](C)O)NC3=O)cc2)cc1 (X11-[Orn(4R-OH,5R-OH)]T[Hyp][hTyr(3S-OH,4S-OH)]T[Pro(3S-OH,4S-Me)]; lactam 1-C) | 0.039 µg/mL (≈ 0.0362 µM) |  | 4.6 mg/kg |
| CCCCCOCCOc1ccc(C(=O)N[C@H]2C[C@@H](O)[C@@H](O)NC(=O)[C@@H]3[C@@H](O)[C@@H](C)CN3C(=O)[C@H]([C@@H](C)O)NC(=O)[C@H]([C@H](O)[C@@H](O)c3ccc(O)cc3)NC(=O)[C@@H]3C[C@@H](O)CN3C(=O)[C@H]([C@@H](C)O)NC2=O)cc1 (X29-[Orn(4R-OH,5R-OH)]T[Hyp][hTyr(3S-OH,4S-OH)]T[Pro(3S-OH,4S-Me)]; lactam 1-C) | > 20 µg/mL | 17.1% |  |
| C[C@@H](O)[C@@H]1NC(=O)[C@H]([C@H](O)[C@@H](O)c2ccc(O)cc2)NC(=O)[C@@H]2C[C@@H](O)CN2C(=O)[C@H]([C@@H](C)O)NC(=O)[C@@H](NC(=O)c2ccc(-c3ccc(OCC4CCCC4)cc3)cc2)C[C@@H](O)[C@@H](O)NC(=O)[C@@H]2[C@@H](O)[C@@H](C)CN2C1=O (X22-[Orn(4R-OH,5R-OH)]T[Hyp][hTyr(3S-OH,4S-OH)]T[Pro(3S-OH,4S-Me)]; lactam 1-C) | 0.039 µg/mL (≈ 0.0362 µM) |  | 1.2 mg/kg |
| CCCCCCOc1cc2ccccc2cc1C(=O)N[C@H]1C[C@@H](O)[C@@H](O)NC(=O)[C@@H]2[C@@H](O)[C@@H](C)CN2C(=O)[C@H]([C@@H](C)O)NC(=O)[C@H]([C@H](O)[C@@H](O)c2ccc(O)cc2)NC(=O)[C@@H]2C[C@@H](O)CN2C(=O)[C@H]([C@@H](C)O)NC1=O (X30-[Orn(4R-OH,5R-OH)]T[Hyp][hTyr(3S-OH,4S-OH)]T[Pro(3S-OH,4S-Me)]; lactam 1-C) | 20 µg/mL (≈ 19 µM) | 19.4% |  |
| CCCCC(Oc1ccc(-c2ccccc2)cc1)C(=O)N[C@H]1C[C@@H](O)[C@@H](O)NC(=O)[C@@H]2[C@@H](O)[C@@H](C)CN2C(=O)[C@H]([C@@H](C)O)NC(=O)[C@H]([C@H](O)[C@@H](O)c2ccc(O)cc2)NC(=O)[C@@H]2C[C@@H](O)CN2C(=O)[C@H]([C@@H](C)O)NC1=O (stereo partly drawn) (X24-[Orn(4R-OH,5R-OH)]T[Hyp][hTyr(3S-OH,4S-OH)]T[Pro(3S-OH,4S-Me)]; lactam 1-C) | 80 µg/mL (≈ 75.2 µM) | 55.1% |  |
